Screens deposited in PubChem BioAssay by several laboratories.
Hits are enriched below; roughly 1.5% of the tested compounds scored in any of these assays.
NR2E3 ag-1 – human photoreceptor-specific nuclear receptor agonism | inhibition of corepressor binding, % at 3.98 µM | CHO-S Gal4-NCOR/VP16-NR2E3 two-hybrid, luciferase | Q9Y5X4 | hit rate 0.35% among 360,000;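 active means inhibition above the mean of all tested compounds plus 3 SD, cut at about 70% in these data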;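 further: 0% = DMSO with NR2E3 transfected cells and 100% = cells lacking NR2E3 construct; higher means lower luciferase signal from less NR2E3 corepressor binding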
Target sequence (Q9Y5X4 whole entry, looked up, the tested form may be a part): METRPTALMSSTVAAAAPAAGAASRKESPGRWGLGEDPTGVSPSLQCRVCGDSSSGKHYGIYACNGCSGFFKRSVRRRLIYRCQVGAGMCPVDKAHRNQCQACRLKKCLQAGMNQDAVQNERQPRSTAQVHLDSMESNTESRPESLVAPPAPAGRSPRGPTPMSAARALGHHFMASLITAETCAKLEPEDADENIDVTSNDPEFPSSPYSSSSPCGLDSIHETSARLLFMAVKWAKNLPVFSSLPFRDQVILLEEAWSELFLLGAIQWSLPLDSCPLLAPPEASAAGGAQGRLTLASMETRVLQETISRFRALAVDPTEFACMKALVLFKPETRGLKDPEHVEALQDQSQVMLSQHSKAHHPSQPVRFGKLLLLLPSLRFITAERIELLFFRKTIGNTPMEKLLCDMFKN
PG9 Ab binder – binds the HIV-1 gp120 antibody PG9. AID 624416. inhibition, % at 6.7 µM. hit rate 0.43% among 360,000. TR-FRET gp120-PG9 antibody binding; in the data active means inhibition above about 8.5%
NR2E3 ag-2 – activates human photoreceptor nuclear receptor NR2E3 | Q9Y5X4 | GST-NR2E3/biotin-RetCOR TR-FRET, 1536-well | inhibition of corepressor binding, % at 4.78 µM | hit rate 0.12% among 320,000 | AID 2300;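 active means percent inhibition above the cutoff of mean plus 3 SD of all tested compounds, set per screening campaign, cut at about 20% in these data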;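 further: 0% = DMSO wells and 100% = biotin wells as full block of FRET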
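system = GST-tagged NR2E3 plus biotinylated RetCOR corepressor | input = 1.35 nM GST-NR2E3 | also added = 7 nM biotin-RetCOR | schedule = 5 h incubation at 4 °C | measured by = TR-FRET with europium anti-GST and streptavidin-D2, 340 nm excitation | read-out = percent loss of FRET ratio relative to control wells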
Rev-erbA mod – modulators of human Rev-erb alpha DNA binding | P20393 | Rev-erbα–FITC-DNA binding, fluorescence polarization, 90 min | activity, % at 10 µM | hit rate 0.79% among 370,000 | AID 1259318;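 active means activity above about 14%, limit read from the data; passing the limit was not always enough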;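 further: 0% = DMSO wells with 35 nM protein and 100% = DMSO wells with 750 nM protein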
NR2E3 ag confirm – NR2E3 agonism confirmed in two-hybrid assay; shares compounds with NR2E3 ag-1; CHO-S mammalian two-hybrid NR2E3-NCOR, luciferase luminescence; inhibition, % at 3.98 µM; hit rate 51% among 2,300;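 active means average inhibition above a cutoff equal to the mean inhibition of all tested compounds plus one SD, cut at about 70% in these data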;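 further: 0% = DMSO in NR2E3 cells and 100% = DMSO in cells lacking NR2E3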
VP16 counter – counter-screen for NR2E3 agonists: GAL4-VP16 reporter inhibitors | shares compounds with NR2E3 ag-1 | CHO-S GAL4-VP16 luciferase reporter, luminescence | inhibition, % at 3.98 µM | hit rate 29% among 2,300 | AID 624379;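 active means mean inhibition above a cutoff equal to the average over all tested compounds plus one standard deviation, cut at about 70% in these data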;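 further: luciferase from a UAS reporter driven by GAL4-VP16 transactivation; 0% = DMSO with VP16-transfected cells and 100% = DMSO with cells lacking VP16; higher means less reporter light so more repression of VP16 activity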
Active calls of the source: *; · = no result shown.

SMILES	NR2E3 ag-1	PG9 Ab binder	NR2E3 ag-2	Rev-erbA mod	NR2E3 ag confirm	VP16 counter
Cc1cc(C)cc(NC(=O)N2CCC(c3nc4ccc(Cl)cc4[nH]3)CC2)c1	·	·	·	1	·	·
CC(=O)N1CCc2c(sc(NC(=O)c3ccc([N+](=O)[O-])o3)c2C#N)C1	61	-3	·	-8	48	28
COc1ccc(Cn2c(-c3ccco3)nc3c(c(=O)c4ccccc4n3C)c2=O)cc1	0	4	0	-22	·	·
Cc1ccc(NC(=O)C2CCN(S(=O)(=O)c3ccc(N4CCCC4=O)cc3)CC2)cc1Cl	107*	0	-4	0	99*	91*
COc1ccc(NS(=O)(=O)c2ccc3c(c2)OCCO3)cc1OC	100*	3	2	-2	84*	73*
CC(OC(=O)/C(C#N)=C/c1ccc(N(C)C)cc1)C(=O)N(C)c1ccccc1 (stereo not given)	9	0	1	12	·	·
N#Cc1cc2c(nc1SCc1cccnc1)CCC2	-11	-5	5	-1	·	·
CCCNC(=O)CSCc1nc(-c2ccc(SC)cc2)oc1C	82*	0	1	-5	78*	79*
COc1cccc(C(=O)c2sc(NC(C)C)nc2N)c1	94*	1	2	-5	94*	50
CC/C(=N/NC(=O)c1ccc(Br)cc1)c1ccc(OCCN2CCOCC2)cc1	-14	-1	-2	0	·	·
Cc1ccccc1Cn1c(C)nc2ccccc21	62	0	-2	5	93*	82*
N#Cc1c(Cl)nsc1NC(=O)c1ccccc1	85*	1	4	-5	99*	88*
N#C/C(=N\Nc1cccc(C(F)(F)F)c1)C(=O)c1ccsc1	80*	-1	-2	6	98*	59
O=[N+]([O-])c1cc([N+](=O)[O-])c(Oc2cccc3ccccc23)cc1NN1CCCCC1	-7	1	·	8	·	·
Cc1ccnc(NC(=O)Cc2ccc(-c3ccccc3)cc2)c1	93*	-1	2	2	98*	-24
COc1cccc(C(=O)N2CCC[C@@H]2C(=O)N2CCC[C@H]2C(=O)NCc2ccccc2)c1	·	0	·	-4	·	·
Cc1cc(C(=O)COC(=O)c2ccccc2O)c(C)n1CC1CCCO1 (stereo not given)	95*	-2	0	3	89*	80*
Cc1ccc(NC(=O)O/N=C/c2c(C)nn(C(C)(C)C)c2C)cc1Cl	100*	1	4	-1	83*	96*
O=C(Nc1ccc2c(c1)OCO2)NC1CCCCN(Cc2cccc(Cl)c2)C1=O (stereo not given)	·	·	·	-8	·	·
CC(C)OC(=O)CSc1nnc(CNc2ccc(Cl)cc2)n1Cc1ccccc1	73*	1	2	0	42	63
Cc1ccc(NS(=O)(=O)c2ccc(C(=O)N3CCN(S(=O)(=O)c4ccccc4)CC3)cc2)cc1	62	-1	2	1	47	22
COc1ccc(CN2CCN(CCCc3ccccc3)C(CCO)C2)c(O)c1 (stereo not given)	15	1	-2	-2	·	·
O=[N+]([O-])c1cccc(OCCCN2CCC(C(O)(c3ccccc3)c3ccccc3)CC2)c1	·	·	·	9	·	·
CCN1C(=O)[C@H]2[C@@H](c3ccc(-c4cccc(Cl)c4)c(OC)c3)N[C@@](Cc3ccccc3)(C(=O)OC)[C@H]2C1=O	10	0	0	4	·	·
O=C(c1ccc(N2CCCCC2)c([N+](=O)[O-])c1)N1CCN(S(=O)(=O)c2ccccc2)CC1	15	-2	1	4	·	·
SMILES	NR2E3 ag-1	PG9 Ab binder	NR2E3 ag-2	Rev-erbA mod	NR2E3 ag confirm	VP16 counter
CCOC(=O)C1CCN(C(=O)C(C)(C)NC(=O)Nc2ccc3c(c2)CCC3)CC1	·	·	·	-9	·	·
CC(C)N1CCc2c(sc(NC(=O)c3ccc([N+](=O)[O-])o3)c2C(N)=O)C1	48	-24	2	2	84*	50
COc1ccc(C(=O)NC2CCCc3c2cnn3-c2cccc(C)c2C)o1 (stereo not given)	65	-2	2	-4	32	30
CC(=O)O[C@H]1CC2CCC3C(CC[C@@]4(C)C3C[C@H]([N+]3(C)CCCCC3)[C@@H]4OC(C)=O)[C@@]2(C)C[C@@H]1[N+]1(C)CCCCC1 (stereo not given in full)	·	·	·	-6	·	·
CCCCn1c(NC(=O)CC)c(C#N)c2nc3ccccc3nc21	12	0	-1	·	·	·
CS(=O)(=O)OC12CCCN(C1)/C(=C/c1ccc(Cl)cc1)C2 (stereo not given)	·	·	·	-3	·	·
Clc1ccc(-c2noc(CSc3nnc(-c4ccncc4)n3-c3ccccc3)n2)cc1	64	2	4	6	62	31
c1ccc(CCNc2ccnc3cc4ccccc4cc23)cc1	93*	-13	·	6	97*	82*
CCc1nc(SCC(=O)N2CCCc3ccccc32)c2oc3ccccc3c2n1	6	0	3	-5	·	·
CC(C)Cc1ccc(C(C)C(=O)Nc2ccccc2O)cc1 (stereo not given)	83*	-1	2	0	94*	82*
O=C1C=CC2(O[C@H](c3ccccc3)[C@@H](c3ccccc3)O2)[C@H](Sc2ccccc2O)C1	68	-1	·	0	92*	49
CCCn1c(CNc2ccc(Br)cc2)nc2ccccc21	54	-3	-1	-5	27	22
COc1ccc(/C=C2\CC3(OC(=O)c4ccc(F)cc4)CCCN2C3)cc1 (stereo not given)	·	·	·	-1	·	·
CC(C)(C)c1ccc(S(=O)(=O)N2CCCC2C(=O)N2CCN(c3ccccc3)CC2)cc1 (stereo not given)	·	·	·	-3	·	·
Cc1cc(Nc2cccc(F)c2)nc(NCc2ccccc2)n1	83*	1	-1	7	92*	67
CNc1nc2c(c(=O)n(C)c(=O)n2C)n1Cc1ccccc1	56	-1	2	-3	15	28
O=c1c2ccccc2sc2ccc(C#CC3(O)CCCCC3)cc12	99*	-2	8	3	85*	73*
CCOC(=O)c1c(-c2cccs2)csc1NC(=O)CC(C)C	-18	0	3	1	·	·
CN(CC(=O)Nc1cccc(F)c1)C(=O)c1cccc(S(=O)(=O)N2CCN(c3ccccc3)CC2)c1	26	-2	-3	-3	·	·
Cc1ccc2cc(C#N)c(SCC(=O)NCc3ccco3)nc2c1	-12	0	7	6	·	·
Cc1ccc2c(CN(C)Cc3ccc(OC(F)F)cc3)cc(=O)oc2c1C	56	1	0	6	43	54
Cc1cc(Cl)ccc1C(O)c1ncc(-c2ccc(F)cc2)[nH]1 (stereo not given)	59	·	·	·	6	32
CCCCOCCCNC(=O)C[C@@H]1C(=O)N2CCCC3=C2[C@@]1(C(=O)OC)CCCC3	·	·	·	2	·	·
CSc1nc2ccc(S(=O)(=O)N3CCCCC3)cc2s1	-1	0	0	-3	·	·
Cn1nc(C(C)(C)C)cc1C(=O)NCc1cc(F)cc2c1OCOC2	78*	0	-1	-2	95*	77*
Nn1c(SCC(=O)Nc2ccccc2-c2ccccc2)nnc1-c1n[nH]c2c1CCC2	·	·	·	0	·	·
CCCCCc1c(-c2ccccc2OC)ncn1CCc1ccccc1OC	66	-1	·	0	62	30
Cc1ccc(CNC2CCC23CCC(c2ccccc2)CC3)o1 (stereo not given)	·	·	·	-3	·	·
CC(=O)Nc1sc2c(c1-c1nc3ccccc3s1)CCCN(C(C)C)C2	·	·	·	-2	·	·
